Hits are enriched below; roughly 1.6% of the tested compounds scored in any of these assays.
TPT1 inh: blocks Candida albicans tRNA 2'-phosphotransferase; AID 1962; inhibition, % at 5 µM; recombinant caTPT1, FP RNA substrate dephosphorylation; actives 0.81% (n = 300,000);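 active = inhibition above the mean of all tested compounds plus 3 SD, set per screening campaign, cut at about 24% in these data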
HNF4A DNA FP: change in binding of human HNF4 alpha to DNA; HNF4a-FITC DNA binding, fluorescence polarization, 1 h; actives 0.3% (n = 360,000); activity change, % at 10 µM; P41235; in the data active = activity change above about 30%, passing the limit was not always enough
SENP1 inh: SENP1 (human) catalytic domain inhibition | recombinant SENP1 catalytic domain, CyPet-SUMO1-YPet FRET cleavage | inhibition, % at 10 µM | actives 0.21% (n = 360,000);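 active = inhibition at least 30% at 10 µM, raw YFP signal under a set limit, fluorescence ratio 0.5 to 1.5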
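Test system: recombinant human SENP1 catalytic domain, His6-tagged / Medium: pH 8 Tris buffer with EDTA, NaCl, BME, BSA, NP40, catalase / Also added: SUMO1 FRET substrate flanked by Cypet and Ypet, 25 nM / Times: 50 min reaction at room temperature / Signal: FRET, CFP and YFP emission / Control set: no-enzyme low control and enzyme-plus-DMSO high control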
CSN deneddyl inh: CSN deneddylation inhibition; Q92905; Purified CSN, SCF-Nedd8-OG deneddylation, fluorescence polarization; inhibition, % at 12.5 µM; actives 0.38% (n = 360,000);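 active = pattern-corrected inhibition above about 35%, with an unprinted fluorescence ratio check between 0.5 and 1.5, limit read from the data, passing the limit was not always enough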
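Assay system: purified human Csn5 enzyme expressed in HEK293T cells; measure: % inhibition; also added: SCFSkp2-Nedd8OG substrate at 10 nM final; technique: fluorescence polarization; times: reaction 90 min, room temperature; medium: Tris buffer pH 7.5, NaCl, DTT, Tween-20, trehalose, ovalbumin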
Rpn11 block: Rpn11 (human) deubiquitinase inhibition | human 26S proteasome, Ub4-pepOG fluorescence polarization; 20S core pre-blocked with epoxomicin | O00487 | actives 0.59% (n = 360,000) | inhibition, % at 20 µM;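 active = inhibition at 20 µM, scaled to each plate's controls, above about 33%, limit read from the data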
Rpn11 inh conf: confirmation of human proteasome Rpn11 inhibitors; inhibition, % at 20 µM; purified human 26S proteasome, Ub4-pepOG fluorescence polarization; proteasome pretreated with epoxomicin; shares compounds with Rpn11 block; AID 602318; actives 29% (n = 1,900)
MMP-2 inh: MMP-2 (human) inhibition counter-screen | shares compounds with Rpn11 block | recombinant MMP-2, FRET peptide cleavage fluorescence | inhibition, % at 20 µM | actives 4% (n = 1,900) | AID 602330;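 note: human MMP-2 activated beforehand with APMA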
Thrombin FP: blocks bovine thrombin, flagging nonselective RPN11 hits. actives 13% (n = 1,900). bovine thrombin cleavage of Ub4-pepOG, fluorescence polarization. inhibition, % at 20 µM. shares compounds with Rpn11 block;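 active = mean inhibition at least 40% at 20 µM, or signal 3 deviations below plate average, so some actives read negative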
Target sequence (P00735 whole entry, looked up): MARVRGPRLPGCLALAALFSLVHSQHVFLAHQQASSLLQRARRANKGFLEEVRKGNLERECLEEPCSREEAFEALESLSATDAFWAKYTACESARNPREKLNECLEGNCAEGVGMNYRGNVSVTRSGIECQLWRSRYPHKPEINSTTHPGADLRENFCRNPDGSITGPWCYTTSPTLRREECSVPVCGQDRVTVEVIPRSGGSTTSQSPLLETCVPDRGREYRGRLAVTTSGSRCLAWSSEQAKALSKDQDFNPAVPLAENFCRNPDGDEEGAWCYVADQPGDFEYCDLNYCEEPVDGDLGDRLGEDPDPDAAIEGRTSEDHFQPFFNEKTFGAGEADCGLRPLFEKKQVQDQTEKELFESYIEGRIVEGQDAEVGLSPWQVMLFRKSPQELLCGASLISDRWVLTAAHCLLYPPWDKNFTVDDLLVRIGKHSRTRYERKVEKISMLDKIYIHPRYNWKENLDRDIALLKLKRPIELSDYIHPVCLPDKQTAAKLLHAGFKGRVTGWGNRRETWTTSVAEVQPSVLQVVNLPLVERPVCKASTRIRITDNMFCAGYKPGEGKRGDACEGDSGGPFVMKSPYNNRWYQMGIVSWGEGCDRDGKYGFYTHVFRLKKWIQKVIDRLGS
Numbers stand for hits; – = inactive; · = no result given; + = active, no number. Cut-off read from the data, not from the text of the source, unless noted: active = inhibition above about 40%; inactive = the rest.

SMILES | TPT1 inh | HNF4A DNA FP | SENP1 inh | CSN deneddyl inh | Rpn11 block | Rpn11 inh conf | MMP-2 inh | Thrombin FP
Cc1cccc(C(=O)NCC(c2ccc(F)cc2)N2CCOCC2)c1 (centres undefined) | – | – | – | – | – | · | · | ·
COC(=O)c1ccc(CNC(=O)c2ccc(S(=O)(=O)N3CCCC(C)C3)cc2)cc1 (centres undefined) | · | – | – | – | – | · | · | ·
Cc1cccc(OCc2ccccc2)n1 | · | – | – | – | – | · | · | ·
COc1cccc(Cn2c(N)c(C#N)c3nc4ccccc4nc32)c1OC | – | – | – | – | 37.7 | – | – | –
Cc1cc(C)n2nc(NCc3ccccc3)nc2n1 | – | – | – | – | – | · | · | ·
CCc1ccc(C(=O)COC(=O)c2ccc(-c3nnc(-c4ccccc4)o3)cc2)cc1 | – | – | – | – | 44.3 | – | – | –
Cn1c(SCC(=O)Nc2sccc2C#N)nnc1C1CC1 | · | – | – | – | – | · | · | ·
O=C(O)c1cc(-c2ccc(/C=C3/SC(=S)N(Cc4ccccc4)C3=O)o2)ccc1Cl | · | – | – | – | · | · | · | ·
COc1ccc(NC(=O)CC(=O)Nc2ccc(OC)cc2OC)c(OC)c1 | – | – | – | – | 128.9 | – | – | –
O=C(O)c1ccccc1NC(=O)C(Cc1ccccc1)N1C(=O)c2ccccc2C1=O (centres undefined) | – | – | – | – | – | · | · | ·
COc1cccc(C(=O)NCC2CCCN(C(=O)Cc3cccc(C)c3)C2)c1OC (centres undefined) | · | – | – | – | – | · | · | ·
O=C(Cn1cnc2c(NC(=O)OCc3ccccc3)ncnc21)NCCN1CCOCC1 | · | – | – | – | – | · | · | ·
COc1ccc2c(c1)CCC1C2=NN(/C(C)=C/C(C)=O)C1c1cccc(F)c1 (centres undefined) | – | 76 | – | – | 80 | – | – | –
CN1C(=O)C(=C2CCCCCC2)SC1=S | – | – | – | – | – | · | · | ·
CCOc1cc2c(cc1C=O)OC(C)C2 (centres undefined) | – | – | – | – | – | · | · | ·
Brc1cccc(-c2nc3ccc(Br)cn3c2Cc2ccccc2)c1 | · | – | – | – | 44.0 | – | – | –
COc1ccc(-n2nc(C(=O)N3CCC(N4CCCCC4)CC3)c3c4ccccc4n(C)c3c2=O)cc1 | – | – | – | – | – | · | · | ·
Cc1cccc(NC(=O)c2ccc(NS(=O)(=O)c3cccc4cccnc34)cc2)c1 | · | – | – | – | – | · | · | ·
COc1ccc([C@H]2CC(=O)C=C(c3cc(OC)ccc3OC)C2)cc1 | · | – | – | – | – | · | · | ·
CN1CCN(c2ccc(-c3cc(NC=O)c4ncc(-c5ccc(F)c(Cl)c5)n4c3)cc2)CC1 | · | – | – | – | 48.5 | – | – | –
Cc1c(C(=O)Nc2ccccc2)c2ccc(C(F)(F)F)cc2n1O | – | – | – | – | – | · | · | ·
CC(=O)N(C)/C=C1\Sc2ccccc2C1=O | – | – | – | – | – | · | · | ·
OC(COc1ccccc1)CN1CCCCC1 (centres undefined) | · | – | – | – | – | · | · | ·
COc1ccc(CCn2c(O)cc3nn(-c4nc5ccccc5s4)c(=O)c-3c2C)cc1 | – | – | – | – | 55 | – | – | –
COc1ccc(/C=C2\Sc3ccc(C(=O)NCCN4CCCCCC4)cc3N(C)C2=O)cc1 | – | – | – | – | 41.9 | – | – | –
SMILES | TPT1 inh | HNF4A DNA FP | SENP1 inh | CSN deneddyl inh | Rpn11 block | Rpn11 inh conf | MMP-2 inh | Thrombin FP
Nc1c(C(=O)NCCN2CCOCC2)c2nc3ccccc3nc2n1CCc1ccccc1 | – | – | – | – | 31.6 | – | – | –
Cc1c(N=C2SCC(=O)N2/N=C/c2ccccc2)c(=O)n(-c2ccccc2)n1C | – | – | – | – | – | · | · | ·
NNC(=O)COc1ccc(F)cc1 | – | 32.1 | – | – | 46.1 | – | – | –
O=CC(=Cc1ccccc1)c1ccccc1 | · | – | – | – | – | · | · | ·
COc1cc(CN2C[C@@H](CO)O[C@@H](n3cnc4c(N(C)C)ncnc43)C2)cc(OC)c1OC | · | – | – | – | – | · | · | ·
CCc1ccc2[nH]c(=O)c(C(c3nnnn3CC3CCCO3)N3CCN4CCCC4C3)cc2c1 (centres undefined) | – | – | – | – | 51 | – | – | –
Cc1cccc(N=C2NC(=O)/C(=C\c3cccs3)S2)c1 | – | – | – | – | 41.6 | – | – | –
COc1ccc(-c2cc(C(=O)Nc3cc(Cl)ccc3O)no2)cc1 | – | – | – | – | 51.0 | – | – | –
Cc1onc(-c2ccccc2)c1C(=O)Nc1nc2c(s1)C(=O)CC(C)(C)C2 | – | – | – | – | 116.8 | – | – | –
Cc1ccc(C)n1-c1ccc(C(=O)/C=C/N(C)C)cc1 | – | – | – | – | 50.3 | – | – | –
CC(C)Oc1cc(N)c(Cl)cc1Cl | – | – | – | – | – | · | · | ·
O=C(N/N=C/c1ccccc1)c1ccc(CN2C(=O)c3cccc4cccc2c34)cc1 | – | – | – | – | + | 198.8 | – | –
N#Cc1ccc(C(=O)N2CCCCC2c2cc(C(=O)Nc3ccccc3Cl)no2)cc1 (centres undefined) | · | – | – | – | – | · | · | ·
Cc1c(N2C(=O)/C(=C3/C(=O)N(C)c4ccccc43)SC2=S)c(=O)n(-c2ccccc2)n1C | – | – | – | – | – | · | · | ·
O=C(COC(=O)c1cc(S(=O)(=O)N2CCOCC2)c(Cl)cc1Cl)NCc1ccco1 | · | – | – | – | – | · | · | ·
CSc1sc(-c2nnc(SCC(=O)Nc3ccc(Cl)cc3)n2C)c2c1C=CCC2 | – | – | – | – | 40.4 | – | – | –
Cc1cccc(Nc2nn3c(=O)c4ccccc4nc3s2)c1 | – | 75.0 | – | – | 125.5 | 46.3 | – | –
CSc1nc2nccc(-c3ccc(Cl)cc3)n2n1 | – | – | – | – | 82.7 | – | 65.6 | –
Oc1cc(Br)ccc1C=Nc1ccc(N2CCCCC2)cc1 | – | 36.7 | – | – | 47.6 | – | – | –
COCCNC(=O)c1c(N)n(CCCn2ccnc2)c2nc3ccccc3nc12 | – | – | – | – | 40.2 | – | – | –
CC(C)N1CCc2c(sc(NC(=O)c3cc4cc([N+](=O)[O-])ccc4s3)c2C(N)=O)C1 | · | – | – | – | 66.2 | – | – | –
N#CNC(=Nc1cccc(F)c1)SCc1cccc(F)c1 | – | – | – | – | – | · | · | ·
C=CCc1cc(/C=C2/NC(=S)NC2=O)cc(OC)c1O | – | – | – | – | 47.1 | – | – | –
O=C(N/C(=C/c1ccc(F)cc1)C(=O)N1CCOCC1)c1ccco1 | · | – | – | – | – | · | · | ·
CC(=O)N1N=C2c3ccccc3CCC2C1c1ccc(F)cc1 (centres undefined) | – | – | – | – | – | · | · | ·
